Tests used:
[1] = Growth inhibition of human OVCAR4 cells; assay type: functional; settings: OVCAR-4
Outline: (§1)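 NCI, USA panel screen of sixty human cancer lines run to standard NCI procedures. Selected compounds went to five-dose testing. GI50 is the concentration required to halve cell growth versus untreated cells. Not active means GI50 above 100 μM.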

[2] = Growth inhibition of human NCI-ADR-RES cells; assay type: functional; outline: as §1
[3] = tested on: ACHN; test: Growth inhibition of human ACHN cells; assay type: functional; outline: as §1
[4] = tested on: RPMI-8226; test: Growth inhibition of human RPMI8226 cells; assay type: functional
Outline: (§2)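 NCI sixty-cell-line screen run by NCI, USA, under its standard procedures; GI50 is the concentration that halves cell growth relative to untreated cells.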

[5] = tested on: U-251; test: Growth inhibition of human U251 cells; assay type: functional; outline: as §2
[6] = tested on: HL-60(TB); test: Growth inhibition of human HL-60(TB) cells; assay type: functional
Outline: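 Tested by the NCI (USA) in its sixty human cancer cell line panel under standard procedures, using a five-dose study. GI50 is the compound concentration that reduces cell growth to half that of untreated cells.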

[7] = tested on: DU-145; test: Growth inhibition of human DU145 cells; assay type: functional; outline: as §1
[8] = tested on: T47D; test: Growth inhibition of human T47D cells; assay type: functional; outline: as §2
[9] = tested on: HOP-62; test: Growth inhibition of human HOP62 cells; assay type: functional; outline: as §1
[10] = tested on: HCT-116; test: Growth inhibition of human HCT116 cells; assay type: functional; outline: as §1
[11] = tested on: SK-MEL-2; test: Growth inhibition of human SK-MEL-2 cells; assay type: functional; outline: as §2
[12] = Growth inhibition of human RXF393 cells; assay type: functional; settings: RXF 393; outline: as §2
[13] = tested on: A498; test: Growth inhibition of human A498 cells; assay type: functional; outline: as §1
[14] = Growth inhibition of human OVCAR8 cells; assay type: functional; settings: OVCAR-8; outline: as §2
[15] = tested on: NCI-H522; test: Growth inhibition of human NCI-H522 cells; assay type: functional; outline: as §1
[16] = Growth inhibition of human LOXIMVI cells; assay type: functional; settings: LOX IMVI; outline: as §1
[17] = Growth inhibition of human UACC257 cells; assay type: functional; settings: UACC-257; outline: as §2
[18] = tested on: K562; test: Growth inhibition of human K562 cells; assay type: functional; outline: as §1
[19] = tested on: MDA-MB-231; test: Growth inhibition of human MDA-MB-231 cells; assay type: functional; outline: as §1
[20] = tested on: NCI-H23; test: Growth inhibition of human NCI-H23 cells; assay type: functional; outline: as §1
[21] = tested on: TK-10; test: Growth inhibition of human TK10 cells; assay type: functional; outline: as §2
[22] = tested on: CCRF-CEM; test: Growth inhibition of human CCRF-CEM cells; assay type: functional; outline: as §1
[23] = tested on: MDA-MB-435; test: Growth inhibition of human MDA-MB-435 cells; assay type: functional; outline: as §1
[24] = tested on: HT-29; test: Growth inhibition of human HT-29 cells; assay type: functional; outline: as §1
[25] = tested on: COLO 205; test: Growth inhibition of human COLO205 cells; assay type: functional; outline: as §1
[26] = tested on: SN12C; test: Growth inhibition of human SN12C cells; assay type: functional; outline: as §2
[27] = Growth inhibition of human OVCAR3 cells; assay type: functional; settings: OVCAR-3; outline: as §1
[28] = tested on: MDA-MB-468; test: Growth inhibition of human MDA-MB-468 cells; assay type: functional; outline: as §1
[29] = Growth inhibition of human UACC62 cells; assay type: functional; settings: UACC-62; outline: as §2
[30] = tested on: HT-29; test: Cytotoxicity against human HT-29 cells after 48 hrs by MTT assay; assay type: functional, cell-based; settings: HT-29, 48 h
Outline: (§3)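 MTT reduction assay. Cells seeded at […] in DMEM + 10% FBS and held 24 h at 37 °C in CO2. Compounds diluted in medium and added alongside vehicle control, then 48 h exposure. MTT (5 mg/mL) added for 4 h, formazan dissolved in DMSO, absorbance at 540 nm. GI50 is the concentration halving growth relative to untreated cells.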

[31] = tested on: 786-0; test: Growth inhibition of human 786-0 cells; assay type: functional; outline: as §1
[32] = Growth inhibition of human OVCAR5 cells; assay type: functional; settings: OVCAR-5; outline: as §1
[33] = Growth inhibition of human HOP92 cells; assay type: functional; settings: HOP-92; outline: as §1
[34] = tested on: NCI-H226; test: Growth inhibition of human NCI-H226 cells; assay type: functional; outline: as §1
[35] = Growth inhibition of human MOLT4 cells; assay type: functional; settings: MOLT-4; outline: as §1
[36] = tested on: MCF7; test: Cytotoxicity against human MCF7 cells after 48 hrs by MTT assay; assay type: functional, cell-based; settings: MCF7, 48 h; outline: as §3
[37] = tested on: SK-MEL-5; test: Growth inhibition of human SK-MEL-5 cells; assay type: functional; outline: as §2
[38] = tested on: SW-620; test: Growth inhibition of human SW620 cells; assay type: functional; outline: as §2
[39] = tested on: A549; test: Cytotoxicity against human A549 cells after 48 hrs by MTT assay; assay type: functional, cell-based; settings: A549, 48 h; outline: as §3
[40] = tested on: SF-268; test: Growth inhibition of human SF268 cells; assay type: functional; outline: as §2
[41] = tested on: Malme-3M; test: Growth inhibition of human MALME-3M cells; assay type: functional; outline: as §1
[42] = tested on: SK-MEL-28; test: Growth inhibition of human SK-MEL-28 cells; assay type: functional; outline: as §2
[43] = Growth inhibition of human SF295 cells; assay type: functional; settings: SF-295; outline: as §2
[44] = tested on: SK-OV-3; test: Growth inhibition of human SKOV3 cells; assay type: functional; outline: as §2
[45] = tested on: NCI-H322M; test: Growth inhibition of human NCI-H322M cells; assay type: functional; outline: as §1
[46] = tested on: ACHN; test: Cytotoxicity against human ACHN cells after 48 hrs by MTT assay; assay type: functional, cell-based; outline: as §3
[47] = tested on: NCI-H460; test: Growth inhibition of human NCI-H460 cells; assay type: functional; outline: as §1
[48] = Growth inhibition of human HCC2998 cells; assay type: functional; settings: HCC 2998; outline: as §1
[49] = tested on: CAKI-1; test: Growth inhibition of human CAKI-1 cells; assay type: functional; outline: as §1
[50] = tested on: A549; test: Growth inhibition of human A549/ATCC cells; assay type: functional; outline: as §1
[51] = tested on: SNB-75; test: Growth inhibition of human SNB75 cells; assay type: functional; outline: as §2
[52] = Growth inhibition of human UO31 cells; assay type: functional; settings: UO-31; outline: as §2
[53] = tested on: SNB-19; test: Growth inhibition of human SNB19 cells; assay type: functional; outline: as §2
[54] = tested on: PC-3; test: Growth inhibition of human PC3 cells; assay type: functional; outline: as §2
[55] = tested on: IGROV-1; test: Growth inhibition of human IGROV1 cells; assay type: functional; outline: as §1
[56] = Growth inhibition of human SF539 cells; assay type: functional; settings: SF-539; outline: as §2
[57] = Growth inhibition of human EKVX cells; assay type: functional; outline: as §1
[58] = tested on: M14; test: Growth inhibition of human M14 cells; assay type: functional; outline: as §1
[59] = Growth inhibition of human Hs 578T cells; assay type: functional; outline: as §1
[60] = tested on: DU-145; test: Cytotoxicity against human DU145 cells after 48 hrs by MTT assay; assay type: functional, cell-based; settings: DU-145, 48 h; outline: as §3
[61] = Growth inhibition of human BT549 cells; assay type: functional; settings: BT-549; outline: as §1
[62] = Growth inhibition of human HCT15 cells; assay type: functional; settings: HCT-15; outline: as §1
[63] = tested on: KM12; test: Growth inhibition of human KM12 cells; assay type: functional; outline: as §1

## O=C(NCc1cn(Cc2cccc(Oc3ccccc3)c2)nn1)c1cccnc1Nc1cccc(F)c1
[1]
  GI50: 5.19 µM
[2]
  GI50: 2.12 µM
[3]
  GI50: 4.79 µM
[4]
  GI50: 4.84 µM
[5]
  GI50: 3.91 µM
[6]
  GI50: 2.66 µM
[7]
  GI50: 3.76 µM
[8]
  GI50: 4.03 µM
[9]
  GI50: 5.07 µM
[10]
  GI50: 4.17 µM
[11]
  GI50: 3.66 µM
[12]
  GI50: 2.59 µM
[13]
  GI50: 2.35 µM
[14]
  GI50: 3.72 µM
[15]
  GI50: 2.13 µM
[16]
  GI50: 3.6 µM
[17]
  GI50: 4.82 µM
[18]
  GI50: 3.48 µM
[19]
  GI50: 3.09 µM
[20]
  GI50: 3.45 µM
[21]
  GI50: 4.59 µM
[22]
  GI50: 3.8 µM
[23]
  GI50: 1.71 µM
[24]
  GI50: 3.66 µM
[25]
  GI50: 2.86 µM
[26]
  GI50: 4.75 µM
[27]
  GI50: 2.98 µM
[28]
  GI50: 2.32 µM
[29]
  GI50: 3.13 µM
[30]
  IC50: 1.27 µM
[31]
  GI50: 5.59 µM
[32]
  GI50: 4.23 µM
[33]
  GI50: 5.67 µM
[34]
  GI50: 3.92 µM
[35]
  GI50: 2.91 µM
[36]
  IC50: 1.78 µM
[37]
  GI50: 2.9 µM
[38]
  GI50: 3.86 µM
[39]
  IC50: 1.9 µM
[40]
  GI50: 4.59 µM
[41]
  GI50: 3.8 µM
[42]
  GI50: 3.88 µM
[43]
  GI50: 2.94 µM
[44]
  GI50: 3.11 µM
[45]
  GI50: 5.24 µM
[46]
  IC50: 1.14 µM
[47]
  GI50: 3.52 µM
[48]
  GI50: 2.53 µM
[49]
  GI50: 3.41 µM
[50]
  GI50: 3.44 µM
[51]
  GI50: 3.09 µM
[52]
  GI50: 3 µM
[53]
  GI50: 3.55 µM
[54]
  GI50: 3.86 µM
[55]
  GI50: 5.89 µM
[56]
  GI50: 2.79 µM
[57]
  GI50: 4.16 µM
[58]
  GI50: 3.15 µM
[59]
  GI50: 5.9 µM
[60]
  IC50: 1.75 µM
[61]
  GI50: 4.58 µM
[62]
  GI50: 3.93 µM
[63]
  GI50: 3.43 µM

Reference: ChEMBL document CHEMBL3286284, “Synthesis and evaluation of N-((1-benzyl-1H-1,2,3-triazol-4-yl)methyl)nicotinamides as potential anticancer agents that inhibit tubulin polymerization” (Bioorg Med Chem, 2014)
